# Experimental data reported in ChEMBL document CHEMBL4622841, “Structural modifications of indolinones bearing a pyrrole moiety and discovery of a multi-kinase inhibitor with potent antitumor activity” (Bioorg Med Chem, 2020).
# Active and inactive are the calls of the source. The rule behind the calls is not given here.
# Tests used:
# MKN-74 [1] = experiment: Induction of apoptosis in human MKN74 cells assessed as necrotic cells at 0.3 uM incubated for 72 hrs by Annexin-V-FITC/propidium iodide staining-based flow cytometric analysis (reference value: 6.29%); assay type: functional
# [2] = molecular target: Platelet-derived growth factor receptor beta (Homo sapiens, UniProt P09619); experiment: Inhibition of N-terminal GST-fused human PDGFRbeta cytoplasmic domain (557 to 1106 (end) residues) expressed in baculovirus expression system using FAM-labeled peptide and ATP as substrate preincubated for 10 mins followed by substrate addition measured after 1 hr by mobility shift assay
# Platelet-derived growth factor receptor beta, sequence (P09619 whole entry, the tested form may be a part): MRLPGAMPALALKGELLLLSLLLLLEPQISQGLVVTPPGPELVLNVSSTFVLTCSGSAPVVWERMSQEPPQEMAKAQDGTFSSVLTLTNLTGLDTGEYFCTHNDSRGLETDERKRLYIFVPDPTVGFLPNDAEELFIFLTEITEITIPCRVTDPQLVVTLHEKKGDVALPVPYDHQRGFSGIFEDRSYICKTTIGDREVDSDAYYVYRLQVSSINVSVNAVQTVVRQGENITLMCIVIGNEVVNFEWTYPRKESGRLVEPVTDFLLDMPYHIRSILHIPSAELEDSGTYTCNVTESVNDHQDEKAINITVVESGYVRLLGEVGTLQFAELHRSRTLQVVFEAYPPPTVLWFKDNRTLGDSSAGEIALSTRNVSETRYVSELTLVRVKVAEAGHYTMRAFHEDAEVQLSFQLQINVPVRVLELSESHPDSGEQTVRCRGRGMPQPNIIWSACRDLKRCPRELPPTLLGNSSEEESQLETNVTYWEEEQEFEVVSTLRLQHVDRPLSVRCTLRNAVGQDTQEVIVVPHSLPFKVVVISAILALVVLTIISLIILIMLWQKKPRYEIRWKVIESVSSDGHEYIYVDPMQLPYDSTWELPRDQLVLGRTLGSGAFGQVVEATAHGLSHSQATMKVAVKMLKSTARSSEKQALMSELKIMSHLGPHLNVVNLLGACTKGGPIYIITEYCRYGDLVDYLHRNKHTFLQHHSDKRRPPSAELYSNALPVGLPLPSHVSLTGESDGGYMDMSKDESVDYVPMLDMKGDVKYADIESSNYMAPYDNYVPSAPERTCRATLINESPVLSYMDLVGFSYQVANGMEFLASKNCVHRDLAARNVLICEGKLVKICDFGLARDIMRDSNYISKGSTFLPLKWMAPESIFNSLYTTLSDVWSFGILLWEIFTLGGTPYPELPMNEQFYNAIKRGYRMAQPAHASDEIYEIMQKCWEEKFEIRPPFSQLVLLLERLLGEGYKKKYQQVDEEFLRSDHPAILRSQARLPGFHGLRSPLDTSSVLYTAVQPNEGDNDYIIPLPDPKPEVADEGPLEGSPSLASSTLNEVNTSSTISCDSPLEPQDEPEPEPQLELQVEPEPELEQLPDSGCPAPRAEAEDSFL
# [3] = molecular target: Mast/stem cell growth factor receptor Kit (Homo sapiens, UniProt P10721); experiment: Inhibition of c-Kit (unknown origin) using FAM-labeled peptide and ATP as substrate preincubated for 10 mins followed by substrate addition measured after 1 hr by mobility shift assay
# Mast/stem cell growth factor receptor Kit, sequence (P10721 whole entry): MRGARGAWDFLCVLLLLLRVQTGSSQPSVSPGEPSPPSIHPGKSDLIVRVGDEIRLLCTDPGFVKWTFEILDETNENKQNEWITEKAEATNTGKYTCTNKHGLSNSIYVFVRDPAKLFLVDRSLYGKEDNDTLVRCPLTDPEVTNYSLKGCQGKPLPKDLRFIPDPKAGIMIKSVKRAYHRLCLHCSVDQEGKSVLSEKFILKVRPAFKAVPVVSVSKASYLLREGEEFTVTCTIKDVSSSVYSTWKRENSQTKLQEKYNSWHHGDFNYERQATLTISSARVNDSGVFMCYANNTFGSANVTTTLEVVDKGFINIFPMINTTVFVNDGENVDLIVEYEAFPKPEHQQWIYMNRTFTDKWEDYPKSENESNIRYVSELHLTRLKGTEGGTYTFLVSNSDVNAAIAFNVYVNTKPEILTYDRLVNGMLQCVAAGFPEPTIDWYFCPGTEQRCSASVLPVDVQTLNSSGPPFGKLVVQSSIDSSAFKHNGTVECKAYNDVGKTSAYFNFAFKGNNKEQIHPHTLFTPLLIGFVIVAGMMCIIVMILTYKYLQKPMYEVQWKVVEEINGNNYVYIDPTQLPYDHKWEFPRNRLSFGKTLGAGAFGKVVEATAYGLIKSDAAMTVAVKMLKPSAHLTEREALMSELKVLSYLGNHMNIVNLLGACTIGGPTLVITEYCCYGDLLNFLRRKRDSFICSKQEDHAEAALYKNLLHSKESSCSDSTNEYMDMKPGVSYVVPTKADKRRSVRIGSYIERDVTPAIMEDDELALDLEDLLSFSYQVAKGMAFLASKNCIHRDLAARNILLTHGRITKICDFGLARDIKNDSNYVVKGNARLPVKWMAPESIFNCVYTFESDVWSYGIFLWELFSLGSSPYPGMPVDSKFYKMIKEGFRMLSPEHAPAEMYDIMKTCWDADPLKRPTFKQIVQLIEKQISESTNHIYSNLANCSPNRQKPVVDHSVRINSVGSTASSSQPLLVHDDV
# [4] = molecular target: Cyclin-dependent kinase 4 (Homo sapiens, UniProt P11802); experiment: Inhibition of CDK4 (unknown origin) using FAM-labeled peptide and ATP as substrate preincubated for 10 mins followed by substrate addition measured after 1 hr by mobility shift assay
# Cyclin-dependent kinase 4, sequence (P11802 whole entry): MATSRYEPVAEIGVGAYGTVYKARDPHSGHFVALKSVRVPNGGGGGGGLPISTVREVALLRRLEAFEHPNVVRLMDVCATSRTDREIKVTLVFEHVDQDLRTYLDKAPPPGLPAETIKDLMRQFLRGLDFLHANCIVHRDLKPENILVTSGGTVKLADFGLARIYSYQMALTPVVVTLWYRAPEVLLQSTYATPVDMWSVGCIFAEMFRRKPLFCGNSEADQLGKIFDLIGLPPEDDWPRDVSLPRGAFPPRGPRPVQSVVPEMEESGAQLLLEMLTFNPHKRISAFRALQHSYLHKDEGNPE
# [5] = molecular target: T1, Serine/threonine-protein kinase Chk1 (Homo sapiens, UniProt O14757); experiment: Inhibition of CHK (unknown origin) using FAM-labeled peptide and ATP as substrate preincubated for 10 mins followed by substrate addition measured after 1 hr by mobility shift assay
# T1 sequence (O14757 whole entry): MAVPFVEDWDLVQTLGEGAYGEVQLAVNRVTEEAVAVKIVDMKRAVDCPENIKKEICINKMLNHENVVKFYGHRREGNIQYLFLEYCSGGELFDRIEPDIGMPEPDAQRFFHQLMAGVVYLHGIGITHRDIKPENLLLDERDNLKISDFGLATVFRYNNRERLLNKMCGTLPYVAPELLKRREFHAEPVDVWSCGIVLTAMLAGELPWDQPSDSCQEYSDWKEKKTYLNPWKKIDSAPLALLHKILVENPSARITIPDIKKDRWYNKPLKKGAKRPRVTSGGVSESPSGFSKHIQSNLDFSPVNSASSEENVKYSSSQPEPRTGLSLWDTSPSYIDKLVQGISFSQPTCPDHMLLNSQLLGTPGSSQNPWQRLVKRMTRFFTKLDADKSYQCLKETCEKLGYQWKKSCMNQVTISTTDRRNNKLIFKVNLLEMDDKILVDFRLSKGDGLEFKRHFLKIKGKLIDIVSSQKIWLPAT
# HT-29 [6] = experiment: Inhibition of receptor tyrosine kinase in human HT-29 cells assessed as reduction in AKT phosphorylation at Ser473 residue after 24 hrs by Western blotting analysis; assay type: cell-based
# How it was run: (§1)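 Cells cultured overnight, then treated with compound at different concentrations for 24 h. About 1×10⁶ cells harvested and immunoblotted for p-AKT (Ser473), AKT, p-ERK (Thr202/Tyr204), ERK, with GAPDH as loading control. Detection by chemiluminescence and gel imaging. Blots shown are representative of several experiments.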
# HT-29 [7] = experiment: Inhibition of receptor tyrosine kinase in human HT-29 cells assessed as reduction in ERK phosphorylation at Thr202/Tyr204 residues at 3 uM after 24 hrs by Western blotting analysis; assay type: cell-based; how it was run: as §1
# HepG2 = experiment: Inhibition of colony formation in human HepG2 cells at 1 uM measured after 14 days by crystal violet staining-based assay; assay type: functional, cell-based
# How it was run: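 Cells plated and exposed to test agent at a range of concentrations for 14 days, then colonies counted. Colony formation expressed relative to vehicle-treated cells as mean ± SEM. Significance versus vehicle by unpaired two-tailed Student's t-test.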
# HT-29 [8] = experiment: Induction of apoptosis in human HT-29 cells assessed as late apoptotic cells at 1 uM incubated for 72 hrs by Annexin-V-FITC/propidium iodide staining-based flow cytometric analysis (reference value: 6.12%); assay type: functional
# MKN-74 [9] = experiment: Induction of apoptosis in human MKN74 cells assessed as late apoptotic cells at 0.3 uM incubated for 72 hrs by Annexin-V-FITC/propidium iodide staining-based flow cytometric analysis (reference value: 12.42%); assay type: functional
# MKN-74 [10] = experiment: Induction of apoptosis in human MKN74 cells assessed as late apoptotic cells at 1 uM incubated for 72 hrs by Annexin-V-FITC/propidium iodide staining-based flow cytometric analysis (reference value: 12.42%); assay type: functional
# MKN-74 [11] = experiment: Induction of apoptosis in human MKN74 cells assessed as late apoptotic cells at 3 uM incubated for 72 hrs by Annexin-V-FITC/propidium iodide staining-based flow cytometric analysis (reference value: 12.42%); assay type: functional
compound,measurement,setting,value
COC(=O)c1ccc2c(c1)NC(=O)/C2=C(\Nc1ccc(-n2c(C)ccc2CN2CCN(C)CC2)cc1)c1ccccc1,Activity,MKN-74 [1],6.48%
same,IC50,[2],9.9 nM
same,IC50,[3],17 nM
same,IC50,[4],> 1000 nM
same,IC50,[5],> 1000 nM
same,inhibition,HT-29 [6],Dose-dependent effect
same,inhibition,HT-29 [7],Active
same,inhibition,HepG2,Active
same,Activity,HT-29 [8],37.8%
same,Activity,MKN-74 [9],16.86%
same,Activity,MKN-74 [10],22.1%
same,Activity,MKN-74 [11],79.51%
